Rad51 HR inh – Rad51 (human) homologous recombination inhibition; Q06609; hRad51 DNA strand exchange, fluorescence dequenching; inhibition, % at 10 µM; hit rate 0.085% among 200,000; AID 1385;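 active = inhibition above 40% at the single screening dose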
Target sequence (Q06609 whole entry, looked up): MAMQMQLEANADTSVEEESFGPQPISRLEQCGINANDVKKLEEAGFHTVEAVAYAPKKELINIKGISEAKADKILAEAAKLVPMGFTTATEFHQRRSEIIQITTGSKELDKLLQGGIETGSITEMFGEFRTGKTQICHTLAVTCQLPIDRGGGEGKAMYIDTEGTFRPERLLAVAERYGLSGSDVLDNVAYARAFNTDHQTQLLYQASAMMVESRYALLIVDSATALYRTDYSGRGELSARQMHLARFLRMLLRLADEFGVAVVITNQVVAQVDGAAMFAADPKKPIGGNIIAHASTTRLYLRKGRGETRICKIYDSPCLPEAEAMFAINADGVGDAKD
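Material: human Rad51–ssDNA filaments; Probe or stimulus: labelled 47-mer dsDNA for strand exchange; Doses: single 10 µM dose; Incubation: 37 °C 15-min filament assembly, 30-min compound preincubation, 15-min exchange; Technique: FRET fluorescence dequenching, excitation 485 nm, emission 520 nm; Measure: Fluorescence-based percent inhibition, control- and blank-normalised; Benchmarks: plate control and blank wells.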
ROMK primary – modulators of human ROMK potassium channel. hit rate 2% among 130,000. AID 1918. Tet-inducible ROMK, thallium flux fluorescence; actives lie on both sides. B-score at 10 µM;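 active = signal ratio slope over the read window, or its plate-corrected B-score, at least 3 SD from the plate mean, either direction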;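 note: B-score of the F/F0 ratio slope over 7 to 12 s after thallium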
PKD1 kinase inh – blocks activity of human protein kinase D1; Q15139; PKD1 kinase fluorescence polarization assay; inhibition, % (concentration not given with the values); hit rate 0.056% among 200,000; in the data active = inhibition above about 50%
Cl transport mod – KCC2 (human) Cl- transport modulation; KCC2 cells, thallium flux FluoZin-2 fluorescence; hit rate 2.2% among 190,000; AID 1456; Q9H2X9; B-score of Tl+ flux slope (higher = more flux/activation; lower = inhibition) at 10 µM;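 active = thallium flux slope and its plate-corrected score both differing from the plate sample mean at a set confidence after two filtering rounds, in either direction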;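 note: slope of fluorescence scaled to starting intensity during 10 to 20 s after thallium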
KCC2 secondary – confirmation of human KCC2 transport modulators; shares compounds with Cl transport mod; HEK293-KCC2, thallium flux, FluoZin2 fluorescence; stronger effect = higher value; normalised thallium flux (F/F0 slope) at 10 µM; hit rate 15% among 3,700; AID 1713;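 active = thallium flux slope above the same plate's solvent-only control mean plus 3 SD; inconclusive = the two replicate wells disagree; inactive = no significant difference from solvent-only control wells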
KCC2 bumet counter – thallium flux despite bumetanide block in KCC2 cells, secondary assay 3; shares compounds with Cl transport mod; HEK293-KCC2 + bumetanide/ouabain, thallium flux FluoZin2; stronger effect = higher value; normalized thallium flux at 10 µM; hit rate 49% among 3,700;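 active = thallium entry rate above the same plate's blocked-transporter control wells by more than 3 SD; inconclusive = the two repeat wells disagree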;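 note: raw slope of fluorescence over initial fluorescence between 10 and 20 s after thallium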
KCC2 sec2 – confirmation of human KCC2 transport modulators; AID 1715; hit rate 23% among 3,700; shares compounds with Cl transport mod; normalized thallium flux at 10 µM; HEK293-KCC2, thallium flux FluoZin2 fluorescence; actives lie on both sides; F/F0 rise rate, 10–20 s post-thallium;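 active = thallium flux slope more than 3 SD above or below the plate's solvent-only control mean, mostly below; inconclusive = the two repeat wells disagreed; inactive = no significant shift from solvent-only controls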
HEK counter1 – counter-screen for KCC2 modulators: effect in parental HEK293 cells | hit rate 46% among 3,700 | thallium flux FluoZin2, ouabain; baseline-ratio fluorescence slope, 10–20 s after thallium | AID 1716 | thallium flux rate (normalised fluorescence) at 10 µM | shares compounds with Cl transport mod;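 active = thallium flux rate significantly above the same plate's solvent-only control wells, beyond their mean plus 3 SD; inconclusive = the two replicate wells gave conflicting results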
KCC2 ouabain – KCC2 (human) modulation, ouabain retest | shares compounds with Cl transport mod | HEK293-KCC2, thallium flux FluoZin2 fluorescence; bidirectional: low = inhibitor, high = activator | raw Tl+ flux slope (below DMSO = inhibition, above = activation) at 10 µM | hit rate 48% among 3,700;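 active = thallium flux slope beyond 3 SD from same-plate DMSO control mean in most replicates, usually higher, sometimes lower; inconclusive = repeat tests gave conflicting results; inactive = no significant difference from controls in most replicates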;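 note: slope of initial-normalized fluorescence between seconds 10 and 20 after thallium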
HEK counter2 – parental HEK flux effect, counter-screen 2 | shares compounds with Cl transport mod | HEK293 parental, thallium flux FluoZin-2 fluorescence slope | thallium flux slope at 10 µM | hit rate 33% among 3,700 | AID 1718;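 active = thallium flux slope above the same plate's solvent-control mean plus 3 SD in both duplicate wells; inconclusive = duplicate wells that disagreed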;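 note: run without ouabain in cells lacking the KCC2 cotransporter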
Numbers stand for hits; – = inactive; ? = inconclusive; · = not tested or not shown. Compounds with a hit are over-represented: about 3% of the library has one in this group of screens.

SMILES	Rad51 HR inh	ROMK primary	PKD1 kinase inh	Cl transport mod	KCC2 secondary	KCC2 bumet counter	KCC2 sec2	HEK counter1	KCC2 ouabain	HEK counter2
CS(=O)(=O)Nc1ccccc1C(=O)Nc1cc(Cl)cc(Cl)c1	–	–	–	–	·	·	·	·	·	·
Cc1ccc(C(=O)/C=C/Nc2ccccc2C(N)=O)cc1	–	·	–	-3.35	–	0.00646	?	–	–	–
CCOc1cccc(/C=N/Nc2nc(N3CCCC3)nc(N3CCCC3)n2)c1O	–	–	·	-4.46	–	–	–	–	–	0.0112
O=C(CNC(=O)/C(=C\c1ccc(F)cc1)NC(=O)c1ccccc1)OCc1ccccc1	–	·	–	–	·	·	·	·	·	·
CC(=O)c1c(C)cc(C)c(CSc2nnc(-c3ccco3)o2)c1C	–	·	–	6	–	–	?	?	–	–
CC(C)(C)C(=O)/C=c1\[nH]c(=O)/c(=C\c2ccc(F)cc2)s1	–	–	–	·	·	·	·	·	·	·
CCn1c(O)c(N=NC(=S)NCC2CCCO2)c2ccccc21 (stereo not drawn)	–	–	–	53	–	0.0781	0.0582	0.0553	0.0674	0.0563
Cc1ccc(NC(=O)/C(=C\C=C\c2ccccc2)NC(=O)c2ccccc2)cc1	–	·	–	-4	?	–	–	–	0.0135	–
COc1ccc2c(C)cc3n[nH]c(=S)n3c2c1	–	·	·	27	0.023	0.037	?	0.028	0.031	0.029
CCN(CC)S(=O)(=O)c1ccc(OC)c(NC(=O)C(Cc2ccccc2)N2C(=O)c3ccccc3C2=O)c1 (stereo not drawn)	–	·	–	–	·	·	·	·	·	·
Cc1cc(/C=C2/C(=N)N3C(=NC2=O)SN=C3S(C)(=O)=O)c(C)n1-c1ccc(F)cc1	–	–	–	–	·	·	·	·	·	·
CCOCCCn1c(=S)[nH]c2cc3c(cc2c1=O)OCO3	·	–	–	5.7	?	0.043	–	0.019	0.04	?
C=CCn1c(Sc2nncn2C)nc2c1c(=O)[nH]c(=O)n2C	–	·	–	·	?	–	–	–	–	–
Cc1ccc(Cn2c(SCC(N)=O)nc3c2c(=O)n(C)c(=O)n3C)cc1	–	–	–	4.83	–	?	–	–	–	–
CCOC(=O)c1cnc2c(-c3ccccc3OC)c(C)nn2c1C	–	–	–	–	·	·	·	·	·	·
CCS(=O)(=O)N1CCN(Cc2ccc([N+](=O)[O-])cc2)CC1	–	·	–	–	·	·	·	·	·	·
O=S(=O)(CCOc1ccccc1)c1nc2ccccc2[nH]1	–	·	–	·	–	–	–	–	–	–
CCN(CC)c1ccc(C(=O)OCC(=O)N(C)Cc2ccccc2)cc1	–	–	–	-4.1	–	–	–	–	0.015	–
CO[C@H]1C[C@@H]2CC[C@@H](C)[C@@](O)(O2)C(=O)C(=O)N2CCCC[C@H]2C(=O)O[C@H]([C@H](C)C[C@@H]2CC[C@@H](O)[C@H](OC)C2)CC(=O)[C@H](C)C=C(C)[C@@H](O)[C@@H](OC)C(=O)[C@H](C)C[C@H](C)C=CC=CC=C1C	·	·	·	–	–	–	–	–	–	–
Fc1ccc(-n2ncc3c(SCc4cccnc4)ncnc32)cc1	–	·	–	21.3	–	0.0256	?	0.0292	0.0308	0.0232
CCC(C)(C)NC(=O)CN(CCc1cccc(C)c1)C(=O)c1csnn1	–	–	–	·	·	·	·	·	·	·
CCn1c(=O)ccc2cc([N+](=O)[O-])ccc21	–	–	–	–	·	·	·	·	·	·
O=C(Nc1nc(-c2ccccn2)cs1)c1ccc(Cl)s1	–	·	–	37.4	–	0.0604	0.06	0.0601	0.0544	0.0629
O=C1OCc2ccc(NS(=O)(=O)c3ccc(C(F)(F)F)cc3)cc21	·	–	·	–	·	·	·	·	·	·
CCOc1ccc(S(=O)(=O)N(C)c2ccc(OCC(=O)NCc3ccc(C(=O)OC)cc3)cc2)cc1	·	–	–	–	·	·	·	·	·	·
CCN(CC)c1ccc2cc(-c3nc4ccccc4n3C)c(=O)oc2c1	–	–	–	·	0.0044	0.00034	0.022	0.0037	0.0081	?
CCOC(=O)C1=C(N)Oc2cc(O)ccc2C1c1cccc([N+](=O)[O-])c1 (stereo not drawn)	–	–	–	–	·	·	·	·	·	·
O=C(NC(=S)Nc1ccc(-c2nc3ncccc3o2)cc1)c1ccccc1F	·	–	–	4.7	–	0.013	–	0.011	?	–

Assay outcomes as filed in PubChem BioAssay.
